ChEMBL document CHEMBL5260841, “Discovery of N-(4-(6-Acetamidopyrimidin-4-yloxy)phenyl)-2-(2-(trifluoromethyl)phenyl)acetamide (CHMFL-FLT3-335) as a Potent FMS-like Tyrosine Kinase 3 Internal Tandem Duplication (FLT3-ITD) Mutant Selective Inhibitor for Acute Myeloid Leukemia” (J Med Chem, 2019)
pIC50: −log10 of the molar value. Calls of active or inactive are those of the source. The calls are words filed in the database; no cut-off is given here.

Key:
[1] = test system: MV4-11; assay: Antiproliferative activity against human MV4-11 cells transfected with FLT3-ITD mutant assessed as cell growth inhibition incubated for 72 hrs by CCK-8 assay; assay type: functional
Outline: (§1)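 Cells kept at 37 °C, 5% CO2. MV4-11 grown in IMDM with 10% FBS. MOLM13, MOLM14, U937 and HL-60 grown in RPMI 1640 with 10% FBS. OCI-AML-2 grown in α-MEM with 20% FBS. Seeded at 1500-3000 cells/well and exposed to a concentration series for 72 h. Viability read by CCK8 absorbance at 450 nm.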

[2] = target: T1, Platelet-derived growth factor receptor alpha (Homo sapiens, UniProt P16234); assay: Inhibition of PDGFRalpha (unknown origin) assessed as residual activity at 1 uM preincubated for 60 mins followed by ATP addition and measured after 1 hr by ADP-Glo assay relative to control; conditions: time 2.0 hrs
[3] = target: T1, Platelet-derived growth factor receptor alpha; assay: Inhibition of PDGFRalpha (unknown origin) preincubated for 60 mins followed by ATP addition and measured after 1 hr by ADP-Glo assay
Outline: (§2)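 ADP-Glo luminescence assay. Kinase was preincubated with compound for 60 min at room temperature, then ATP/substrate was added and the reaction ran 1 h at 37 °C. ADP-Glo reagent was added for 40 min, then detection reagent for 30 min, and luminescence was read. Enzyme and ATP per target: KIT 20 ng/µL, 50 µM ATP; PDGFRα 2.5 ng/µL, 25 µM ATP; PDGFRβ 1.25 ng/µL, 25 µM ATP. IC50 was taken from the dose-response fit.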

[4] = test system: BaF3; assay: Antiproliferative activity against mouse BaF3 cells transfected with FLT3 ITD mutant harboring AML patient derived GLVQVTGSSDNEYFYVDFREYE sequence assessed as cell growth inhibition incubated for 72 hrs by CCK-8 assay; assay type: functional
Outline: (§3)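 Kinase-transformed isogenic BaF3 lines grown in RPMI 1640 with 10% FBS, 2% L-glutamine and pen/strep at 37 °C, 5% CO2. Seeded at 1500-3000 cells/well and treated with a compound concentration series for 72 h. Viability read by CCK8 absorbance at 450 nm.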

[5] = target: Platelet-derived growth factor receptor beta (Homo sapiens, UniProt P09619); assay: Inhibition of PDGFRbeta (unknown origin) preincubated for 60 mins followed by ATP addition and measured after 1 hr by ADP-Glo assay; outline: as §2
[6] = test system: MOLM-13; assay: Induction of apoptosis in human MOLM-13 cells harboring FLT3-ITD mutant assessed as increase in cleaved caspase-3 level incubated for 24 hrs by Western blot analysis; assay type: functional, cell-based; conditions: dose 0.1-3 µM
[7] = target: Receptor-type tyrosine-protein kinase FLT3 (Homo sapiens, UniProt P36888, ITD); assay: Inhibition of FLT3 ITD mutant (unknown origin) preincubated for 60 mins followed by ATP addition and measured after 1 hr by ADP-Glo assay
[8] = AUC (0 to infinity) in Sprague-Dawley rat at 1 mg/kg, iv; assay type: ADME, organism-based; set-up: dose 1 mg/kg, route iv; conditions: in vivo
Outline: (§4)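 Sprague-Dawley rats dosed IV at 1 mg/kg or by oral gavage at 10 mg/kg. Parameters from plasma exposure: AUC(0-t), AUC(0-∞), MRT, T1/2, Tmax, Vz, CLz, Cmax. Values are mean ± SD from three animals.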

[9] = test system: BaF3; assay: Antiproliferative activity against mouse BaF3 cells transfected with FLT3 ITD mutant harboring FLAG-tagged DYKDDDDK sequence assessed as cell growth inhibition incubated for 72 hrs by CCK-8 assay; assay type: functional; outline: as §3
[10] = test system: MV4-11; assay: Induction of apoptosis in human MV4-11 cells harboring FLT3-ITD mutant assessed as increase in cleaved PARP level incubated for 24 hrs by Western blot analysis; assay type: functional, cell-based; conditions: dose 0.1-3 µM
[11] = AUC (0 to t) in Sprague-Dawley rat at 10 mg/kg, po; assay type: ADME, organism-based; set-up: dose 10 mg/kg, route po; conditions: in vivo; outline: as §4
[12] = AUC (0 to t) in Sprague-Dawley rat at 1 mg/kg, iv; assay type: ADME, organism-based; set-up: dose 1 mg/kg, route iv; conditions: in vivo; outline: as §4
[13] = test system: BaF3; assay: Antiproliferative activity against mouse BaF3 cells transfected with TEL-fused FLT3 assessed as cell growth inhibition incubated for 72 hrs by CCK-8 assay; assay type: functional; outline: as §3
[14] = test system: OCI-AML2; assay: cells; assay type: functional; conditions: Homo sapiens, time 72 hrs
[15] = test system: MV4-11; assay: Induction of cell cycle arrest in human MV4-11 cells harboring FLT3-ITD mutant assessed as accumulation of cells at G0/G1 phase at 0.1 uM incubated for 24 hrs by RNase/PI staining based flow cytometry analysis; assay type: functional
[16] = test system: MOLM-13; assay: Antiproliferative activity against human MOLM-13 cells transfected with FLT3-ITD mutant assessed as cell growth inhibition incubated for 72 hrs by CCK-8 assay; assay type: functional; outline: as §1
[17] = test system: MOLM-14; assay: Downregulation of c-Myc protein expression in human MOLM-14 cells harboring FLT3-ITD mutant incubated for 4 hrs by Western blot analysis; assay type: functional, cell-based; conditions: dose 0.01-3 µM
Outline: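 MOLM13 and MOLM14 cells exposed to the indicated concentrations for 4 h. Whole-cell lysates analysed by Western blot for c-Myc, alongside FLT3 Tyr589/591, STAT5, AKT and ERK phosphorylation.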

[18] = target: Mitogen-activated protein kinase kinase kinase kinase 1 (Homo sapiens, UniProt Q92918); assay: Inhibition of HPK1 (unknown origin) preincubated for 60 mins followed by ATP addition and measured after 1 hr by ADP-Glo assay
[19] = Cytotoxicity against CHO cells assessed as inhibition of cell growth; assay type: toxicity, cell-based, Cricetulus griseus; conditions: chinese hamster
[20] = test system: MOLM-14; assay: Induction of apoptosis in human MOLM-14 cells harboring FLT3-ITD mutant assessed as increase in cleaved caspase-3 level incubated for 24 hrs by Western blot analysis; assay type: functional, cell-based; conditions: dose 0.1-3 µM
[21] = Apparent volume of distribution in Sprague-Dawley rat at 10 mg/kg, po; assay type: ADME, organism-based; conditions: in vivo; outline: as §4
[22] = test system: BaF3; assay: Antiproliferative activity against mouse BaF3 cells transfected with TEL fused FLT3 K663Q mutant assessed as cell growth inhibition incubated for 72 hrs by CCK-8 assay; assay type: functional; outline: as §3
[23] = test system: BaF3; assay: Antiproliferative activity against mouse BaF3 cells transfected with FLT3 ITD D835I mutant assessed as cell growth inhibition incubated for 72 hrs by CCK-8 assay; assay type: functional; outline: as §3
[24] = Apparent volume of distribution in Sprague-Dawley rat at 1 mg/kg, iv; assay type: ADME, organism-based; conditions: in vivo, read-out: Vz; outline: as §4
[25] = test system: MOLM-13; assay: Induction of cell cycle arrest in human MOLM-13 cells harboring FLT3-ITD mutant assessed as accumulation of cells at G0/G1 phase at 0.1 uM incubated for 12 hrs by RNase/PI staining based flow cytometry analysis; assay type: functional
[26] = MRT (0 to t) in Sprague-Dawley rat at 10 mg/kg, po; assay type: ADME, organism-based; conditions: in vivo
Outline: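 Sprague-Dawley rats were dosed either intravenously at 1 mg/kg or by oral gavage at 10 mg/kg. Plasma PK parameters were AUC(0-t), AUC(0-∞), MRT(0-t), T1/2, Tmax, Vz, CLz, Cmax and F%. Values are the mean ± SD of three independent animals.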

[27] = test system: MOLM-13; assay: Inhibition of ERK phosphorylation at Thr202/Tyr204 residues in human MOLM-13 cells harboring FLT3-ITD mutant incubated for 4 hrs by Western blot analysis; assay type: cell-based; conditions: dose 0.01-3 µM
Outline: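 Cells were exposed to the compound at a series of concentrations for 4 h, and whole-cell lysates were analysed by Western blot. MV4-11 cells were grown in IMDM with 10% FBS. MOLM13 and MOLM14 cells were grown in RPMI 1640 with 10% FBS. All cultures were kept at 37 °C with 5% CO2.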

T1 sequence (P16234 whole entry): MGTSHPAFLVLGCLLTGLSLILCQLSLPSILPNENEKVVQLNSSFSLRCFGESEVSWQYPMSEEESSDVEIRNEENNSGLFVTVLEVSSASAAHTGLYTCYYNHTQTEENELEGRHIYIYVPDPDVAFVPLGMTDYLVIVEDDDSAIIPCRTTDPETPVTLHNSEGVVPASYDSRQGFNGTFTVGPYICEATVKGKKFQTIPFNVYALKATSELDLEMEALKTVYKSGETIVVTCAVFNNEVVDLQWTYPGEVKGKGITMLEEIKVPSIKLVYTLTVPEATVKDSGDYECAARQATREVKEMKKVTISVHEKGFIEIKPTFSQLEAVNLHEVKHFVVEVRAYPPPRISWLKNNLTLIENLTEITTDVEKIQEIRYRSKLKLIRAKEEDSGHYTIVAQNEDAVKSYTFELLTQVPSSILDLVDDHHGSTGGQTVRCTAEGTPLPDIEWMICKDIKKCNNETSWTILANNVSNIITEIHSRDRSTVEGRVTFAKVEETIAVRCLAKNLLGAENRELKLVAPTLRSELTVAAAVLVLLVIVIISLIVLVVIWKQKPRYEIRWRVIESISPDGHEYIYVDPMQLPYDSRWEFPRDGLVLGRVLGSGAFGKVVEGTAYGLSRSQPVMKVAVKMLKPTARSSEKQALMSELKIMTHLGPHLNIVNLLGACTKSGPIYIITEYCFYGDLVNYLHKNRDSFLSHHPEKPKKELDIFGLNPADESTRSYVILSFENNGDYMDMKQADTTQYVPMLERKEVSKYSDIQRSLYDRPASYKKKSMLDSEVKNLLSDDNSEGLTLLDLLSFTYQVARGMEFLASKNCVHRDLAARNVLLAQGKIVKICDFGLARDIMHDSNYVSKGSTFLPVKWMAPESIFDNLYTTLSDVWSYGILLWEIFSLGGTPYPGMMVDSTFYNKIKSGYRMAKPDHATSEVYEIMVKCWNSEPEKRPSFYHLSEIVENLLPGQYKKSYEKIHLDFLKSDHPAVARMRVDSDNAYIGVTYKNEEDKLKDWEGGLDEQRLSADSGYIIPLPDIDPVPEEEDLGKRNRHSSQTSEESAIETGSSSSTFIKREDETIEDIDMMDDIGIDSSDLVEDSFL
Platelet-derived growth factor receptor beta, sequence (P09619 whole entry): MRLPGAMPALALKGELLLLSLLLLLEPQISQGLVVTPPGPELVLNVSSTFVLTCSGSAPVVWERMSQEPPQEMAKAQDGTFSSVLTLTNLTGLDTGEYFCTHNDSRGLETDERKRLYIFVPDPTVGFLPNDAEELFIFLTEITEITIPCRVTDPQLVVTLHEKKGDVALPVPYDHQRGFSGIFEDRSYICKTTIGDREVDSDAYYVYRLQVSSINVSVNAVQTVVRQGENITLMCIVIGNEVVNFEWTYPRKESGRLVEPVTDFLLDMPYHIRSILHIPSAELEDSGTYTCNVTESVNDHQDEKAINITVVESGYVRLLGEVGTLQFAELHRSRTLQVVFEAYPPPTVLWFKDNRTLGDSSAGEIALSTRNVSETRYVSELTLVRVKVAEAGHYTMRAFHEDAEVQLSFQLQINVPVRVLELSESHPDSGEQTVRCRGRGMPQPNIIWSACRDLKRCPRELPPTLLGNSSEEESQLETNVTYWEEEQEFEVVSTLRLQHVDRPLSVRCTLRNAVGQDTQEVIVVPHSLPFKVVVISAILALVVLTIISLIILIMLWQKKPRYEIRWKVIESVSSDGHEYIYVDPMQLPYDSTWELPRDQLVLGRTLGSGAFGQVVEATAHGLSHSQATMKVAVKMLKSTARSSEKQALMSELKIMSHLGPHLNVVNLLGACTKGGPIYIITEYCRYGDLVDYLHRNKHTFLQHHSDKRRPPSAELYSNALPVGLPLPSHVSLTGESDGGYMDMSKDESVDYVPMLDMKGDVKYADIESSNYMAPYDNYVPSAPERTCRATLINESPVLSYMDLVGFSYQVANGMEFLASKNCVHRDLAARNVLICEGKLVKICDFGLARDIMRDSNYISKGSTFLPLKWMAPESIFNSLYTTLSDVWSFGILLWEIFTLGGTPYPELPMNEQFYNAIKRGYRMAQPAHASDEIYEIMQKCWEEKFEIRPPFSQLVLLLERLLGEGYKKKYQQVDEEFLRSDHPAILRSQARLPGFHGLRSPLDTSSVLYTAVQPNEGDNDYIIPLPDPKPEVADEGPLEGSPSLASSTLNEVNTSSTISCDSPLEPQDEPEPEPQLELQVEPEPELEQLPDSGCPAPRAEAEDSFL
Mitogen-activated protein kinase kinase kinase kinase 1, sequence (Q92918 whole entry): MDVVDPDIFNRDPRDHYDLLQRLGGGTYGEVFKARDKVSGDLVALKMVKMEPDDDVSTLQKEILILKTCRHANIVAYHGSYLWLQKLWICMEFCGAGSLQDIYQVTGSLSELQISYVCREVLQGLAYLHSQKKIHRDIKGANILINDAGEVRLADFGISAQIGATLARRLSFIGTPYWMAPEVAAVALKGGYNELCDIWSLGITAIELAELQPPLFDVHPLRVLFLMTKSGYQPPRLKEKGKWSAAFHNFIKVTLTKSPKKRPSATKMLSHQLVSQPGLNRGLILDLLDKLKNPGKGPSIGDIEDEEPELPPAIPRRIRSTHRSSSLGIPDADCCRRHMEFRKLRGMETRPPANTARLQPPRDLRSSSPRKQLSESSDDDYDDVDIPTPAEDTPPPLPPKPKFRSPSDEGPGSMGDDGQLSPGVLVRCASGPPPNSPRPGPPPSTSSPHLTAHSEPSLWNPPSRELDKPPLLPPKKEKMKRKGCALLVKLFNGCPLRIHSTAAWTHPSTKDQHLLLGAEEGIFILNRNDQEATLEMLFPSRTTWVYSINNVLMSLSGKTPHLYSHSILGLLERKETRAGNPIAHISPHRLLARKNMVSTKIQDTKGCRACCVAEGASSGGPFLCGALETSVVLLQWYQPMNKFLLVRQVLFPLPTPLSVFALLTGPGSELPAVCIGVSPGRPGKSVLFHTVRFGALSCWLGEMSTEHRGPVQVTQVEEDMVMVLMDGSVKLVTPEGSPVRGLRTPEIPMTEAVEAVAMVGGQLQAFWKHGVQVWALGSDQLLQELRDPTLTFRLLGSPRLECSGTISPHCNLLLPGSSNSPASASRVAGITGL
Receptor-type tyrosine-protein kinase FLT3, sequence (P36888 whole entry, looked up, stated change not applied): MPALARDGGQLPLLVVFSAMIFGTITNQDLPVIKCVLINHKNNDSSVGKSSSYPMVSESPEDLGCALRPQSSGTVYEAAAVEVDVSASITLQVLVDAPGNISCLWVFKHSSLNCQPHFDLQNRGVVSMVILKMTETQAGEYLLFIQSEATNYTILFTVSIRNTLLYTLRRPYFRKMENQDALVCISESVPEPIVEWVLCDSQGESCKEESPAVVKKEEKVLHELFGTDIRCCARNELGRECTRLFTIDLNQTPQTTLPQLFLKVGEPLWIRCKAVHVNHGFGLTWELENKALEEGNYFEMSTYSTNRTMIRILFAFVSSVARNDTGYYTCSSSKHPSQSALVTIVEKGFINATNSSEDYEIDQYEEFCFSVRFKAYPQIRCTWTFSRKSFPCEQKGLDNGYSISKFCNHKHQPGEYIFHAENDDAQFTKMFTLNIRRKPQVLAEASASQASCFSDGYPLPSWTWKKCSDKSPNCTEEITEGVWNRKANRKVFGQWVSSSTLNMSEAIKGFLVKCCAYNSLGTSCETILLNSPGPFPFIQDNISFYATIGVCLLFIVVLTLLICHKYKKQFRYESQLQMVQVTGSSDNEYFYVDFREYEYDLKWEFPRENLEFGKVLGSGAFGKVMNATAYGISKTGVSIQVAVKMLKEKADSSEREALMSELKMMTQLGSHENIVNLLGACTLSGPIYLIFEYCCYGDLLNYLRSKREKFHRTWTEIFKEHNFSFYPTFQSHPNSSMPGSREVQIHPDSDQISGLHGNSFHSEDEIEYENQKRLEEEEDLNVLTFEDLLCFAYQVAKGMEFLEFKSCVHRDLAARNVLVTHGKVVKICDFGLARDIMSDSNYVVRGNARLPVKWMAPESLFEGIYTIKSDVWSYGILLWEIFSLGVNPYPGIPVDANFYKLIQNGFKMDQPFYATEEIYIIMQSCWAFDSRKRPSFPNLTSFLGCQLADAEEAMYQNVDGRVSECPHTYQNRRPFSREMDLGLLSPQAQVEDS

CC(=O)Nc1cc(Oc2ccc(NC(=O)Cc3ccccc3C(F)(F)F)cc2)ncn1
GI50 [1]: 284 nM
Activity [2]: 3.3%
pIC50 [3]: 7.08
GI50 [4]: 32 nM
pIC50 [5]: 6.68
Activity [6]: Dose-Dependent Effect
pIC50 [7]: 7.62
AUC(0-inf) [8]: 1590 ng·h/mL
GI50 [9]: 85 nM
Activity [10]: Dose-Dependent Effect
AUC(0-t) [11]: 26700 ng·h/mL
AUC(0-t) [12]: 1560 ng·h/mL
GI50 [13]: 249 nM
GI50 [14]: > 10000 nM
Activity [15]: Active
GI50 [16]: 466 nM
Activity [17]: Dose-Dependent Effect
pIC50 [18]: < 5.00
GI50 [19]: > 10000 nM
Activity [20]: Dose-Dependent Effect
Vz [21]: 1.5 L/kg
GI50 [22]: 9400 nM
GI50 [23]: > 10000 nM
Vd [24]: 1.2 L/kg
Activity [25]: Active
MRT last [26]: 4.5 h
inhibition [27]: Dose-Dependent Effect
